Paper PMC4987166 (Clinical cancer research : an official journal of the …, 2016)

Key:
[1] = system: EWS-FLI1 target genes (NR0B1); experiment: Quantitative RT-PCR of NR0B1 and EWS-FLI1 target gene expression in TC32 cells; assay type: cell-based; conditions: for concentration showing equivalent suppression of EWS-FLI1 targets NR0B1, EZH2, and ID2: qPCR, 12 h
[2] = system: Ewing sarcoma cells; experiment: Cell proliferation / cell viability IC50 at 48 h; assay type: cell-based; conditions: read-out: cell viability IC50; 48 h of treatment
How it was run: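 Ewing sarcoma cells (TC32/TC71), STR-authenticated, grown in RPMI 1640 with 10% FBS, 2mM L-Gln and penicillin/streptomycin. Cells exposed to test compound for 48 h and cell number recorded across a dose range. IC50 from non-linear regression over at least 3 independent experiments.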

[3] = system: EWS-FLI1 target genes EZH2, NR0B1, and ID2; experiment: Immunoblot of EWS-FLI1 downstream targets; assay type: cell-based; conditions: TC32 cells, 50 nmol/L, 18 h
[4] = system: TC71 xenograft; conditions: TC32 and TC71 xenografts, 1 mg/kg IP M/W/F; cited from earlier work
[5] = system: CD-1 mice; experiment: Maximum tolerated dose in healthy CD-1 mice; conditions: mouse, in vivo
[6] = system: rat; experiment: Rat toxicity: liver enzymes, liver synthetic function, hematopoiesis; conditions: in vivo, 8 mg/kg
[7] = Serum drug levels in mice; conditions: mouse, in vivo
[8] = system: HepG2 cells; experiment: Time-lapse microscopy of HepG2 proliferation; assay type: cell-based; conditions: 50 nmol/L mithramycin, 50 nmol/L EC-8042 or 7.5 nmol/L EC-8105
[9] = system: γH2AX phosphorylation; experiment: DNA damage by phosphorylation of γH2AX; assay type: cell-based; conditions: 50 nmol/L mithramycin, 50 nmol/L EC-8042 or 7.5 nmol/L EC-8105
[10] = system: TC71 xenograft; experiment: TC71 Ewing sarcoma xenograft in nude mice; assay type: in vivo
[11] = system: NR0B1 expression (EWS-FLI1 activity); experiment: Immunofluorescence for NR0B1 in xenograft tumor tissue; assay type: in vivo, mouse; conditions: TC71 xenograft, day 3 of treatment, IP

| Compound | fold change in NR0B1 expression ([1]; TC32 cells, 50 nmol/L, 12 hr, qPCR vs GAPDH) | concentration showing equivalent suppression of EWS-FLI1 targets NR0B1, EZH2, and ID2 [1] [nmol/L] | IC50 [2] [nM] | suppression of EWS-FLI1 targets EZH2, NR0B1, and ID2 at the protein level [3] | xenograft tumor growth [4] | effect on panel of EWS-FLI1 target genes ([1]; Fig. 3B, legend: 15 nM for 18 h or 3 h) | Intraperitoneal MTD ([5]; ip) [mg/kg] | Intravenous MTD ([5]; iv) [mg/kg] | other toxicities (myelosuppression, compromise of liver synthetic function) [6] | serum levels of drug [7] [µM] | proliferation of HepG2 cells [8] | DNA damage as measured by phosphorylation of γH2AX [9] | tumor regression ([10]; 24 mg/kg IP (12% of the IP MTD)) | tumor growth rate less per day than the control ([10]; 24 mg/kg IP M/W/F, while being treated) [mm^3] | mean tumor size on day 11 of treatment ([10]; 24 mg/kg IP, control 3177 mm^3) [mm^3] | tumor growth less per day than the control ([10]; 24 mg/kg IV Q3D, while on treatment) [mm^3] | survival of treated cohort ([10]; 24 mg/kg IV, P <0.0001) | EWS-FLI1 activity in tumor tissue by NR0B1 immunofluorescent staining [11] |
| --- | --- | --- | --- | --- | --- | --- | --- | --- | --- | --- | --- | --- | --- | --- | --- | --- | --- | --- |
| mithramycin [reference compound] | 0.48 | 50 | 15.5 | suppressed | markedly suppresses and even regresses tumor growth |  |  |  |  |  |  |  |  |  |  |  |  |  |
| CO[C@@H]([C@@H]1Cc2cc3cc(O[C@H]4CC(O[C@H]5CC(O)[C@H](O)C(C)O5)[C@H](O)C(C)O4)c(C)c(O)c3c(O)c2C(=O)[C@H]1O[C@H]1CC(O[C@H]2CC(O[C@H]3CC(O)[C@H](O)C(C)O3)[C@@H](O)C(C)O2)[C@H](O)C(C)O1)[C@@H](O)C(C)=O (stereo partly drawn) [EC-8042] |  | 50 | 37.8 | suppressed |  | All the EWS-FLI1 induced targets were suppressed and all the repressed targets were induced to a comparable extent as mithramycin | 200 | 64 | no evidence of other toxicities | 4.295 | neither EC-8105 or EC-8042 had any effect | no DNA damaging effects | every tumor in every mouse showed some level of regression | 268.2 | 422.5 | 151 | extended the survival | clear suppression of EWS-FLI1 activity |
